The source of these data is ChEMBL document CHEMBL4393735, “Molecular modelling, synthesis, and biological evaluations of a 3,5-disubstituted isoxazole fatty acid analogue as a PPARα-selective agonist” (Bioorg Med Chem, 2019).

Assay [1] has as its target T1, Peroxisome proliferator-activated receptor alpha (Homo sapiens) (UniProt Q07869).
T1 sequence (whole entry): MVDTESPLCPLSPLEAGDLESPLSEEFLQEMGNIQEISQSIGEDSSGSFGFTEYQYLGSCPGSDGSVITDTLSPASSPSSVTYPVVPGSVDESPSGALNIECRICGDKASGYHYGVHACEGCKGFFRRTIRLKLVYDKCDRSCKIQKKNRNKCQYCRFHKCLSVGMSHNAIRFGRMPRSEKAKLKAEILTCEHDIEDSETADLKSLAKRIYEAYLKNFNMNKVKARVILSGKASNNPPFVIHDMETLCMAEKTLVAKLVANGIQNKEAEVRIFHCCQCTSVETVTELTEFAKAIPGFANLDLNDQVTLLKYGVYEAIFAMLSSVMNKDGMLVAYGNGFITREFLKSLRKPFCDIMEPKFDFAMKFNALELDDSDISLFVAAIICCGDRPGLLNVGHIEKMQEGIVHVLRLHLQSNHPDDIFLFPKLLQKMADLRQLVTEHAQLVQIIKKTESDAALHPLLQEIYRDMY
Briefly: Agonist activity at PPARalpha in human Huh7 cells assessed as PPARA mRNA expression at 50 uM measured after 18 hrs by qRT-PCR analysis. The assay is classed as cell-based. A digest of the protocol: (§1)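 Treatment for 18 h at 50 μM (or 1 μM for the 1 μM agents), DMSO vehicle. Harvested for qPCR. mRNA normalized to TBP by the comparative threshold method, expressed relative to DMSO control. Two biological replicates run in duplicate, mean ± SEM. Primary hepatocytes came from male C57BL/6N mice aged 7–8 weeks, isolated by portal-vein perfusion and digestion, seeded on collagen I and used on day 2. HuH-7 cells were kept in DMEM with 10% FBS and ITS.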

In assay [2] the test system is SGBS. Kind of assay: Upregulation of CEBPA gene expression in human preadipocyte derived from Simpson-Golabi-Behmel syndrome (SGBS) patient at 25 uM measured for 12 days by qRT-PCR analysis. The assay is classed as functional, cell-based. The method in brief: (§2)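 SGBS cells were differentiated with serum-free induction medium containing 25 μM test agent, 2 μM rosiglitazone or 0.1% DMSO from day 0. IBMX and dexamethasone were removed on day 4 and medium was renewed on day 8. RNA was taken on days 0, 4, 8 and 12 for qPCR, normalized to TBP and to day 0. At least three biological replicates in duplicate, two-way ANOVA with Bonferroni.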
A general note: In qPCR the cycle at which signal appears reflects the starting amount.

The target of assay [3] is T2, Peroxisome proliferator-activated receptor alpha (Mus musculus) (UniProt P23204).
T2 sequence (whole entry): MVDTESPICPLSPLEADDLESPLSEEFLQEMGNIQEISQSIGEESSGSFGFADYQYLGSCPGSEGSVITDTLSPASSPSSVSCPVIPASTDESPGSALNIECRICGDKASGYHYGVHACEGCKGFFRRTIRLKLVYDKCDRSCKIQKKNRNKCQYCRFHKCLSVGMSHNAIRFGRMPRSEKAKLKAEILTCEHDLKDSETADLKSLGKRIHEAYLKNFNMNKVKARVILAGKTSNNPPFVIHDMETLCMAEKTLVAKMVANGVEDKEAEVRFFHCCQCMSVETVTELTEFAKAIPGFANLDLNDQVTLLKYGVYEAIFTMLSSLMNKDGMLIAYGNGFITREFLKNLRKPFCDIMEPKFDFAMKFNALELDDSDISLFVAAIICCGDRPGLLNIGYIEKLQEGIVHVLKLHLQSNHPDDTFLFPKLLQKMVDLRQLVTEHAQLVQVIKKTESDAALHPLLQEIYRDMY
Briefly: Agonist activity at PPARalpha in C57BL/6N mouse primary hepatocytes assessed as activation of Cpt1a mRNA expression at 50 uM measured after 18 hrs by qRT-PCR analysis. The class given is cell-based. The method in brief: as §1

In assay [4] the test system is SGBS. Kind of assay: Upregulation of ANGPTL4 gene expression in human preadipocyte derived from Simpson-Golabi-Behmel syndrome (SGBS) patient at 25 uM measured for 12 days by qRT-PCR analysis. The class given is functional, cell-based. A digest of the protocol:
as §2

Assay [5] addresses T2, Peroxisome proliferator-activated receptor alpha (Mus musculus). Briefly: Agonist activity at PPARalpha in C57BL/6N mouse primary hepatocytes assessed as SREBF1 mRNA expression at 50 uM measured after 18 hrs by qRT-PCR analysis. The assay is classed as cell-based. A digest of the protocol: as §1
In assay [6] the test system is SGBS. Briefly: Upregulation of ADIPOQ gene expression in human preadipocyte derived from Simpson-Golabi-Behmel syndrome (SGBS) patient at 25 uM measured for 12 days by qRT-PCR analysis. The assay is classed as functional, cell-based. The method in brief:
as §2

Assay [7] relates to SGBS. Briefly: Upregulation of PPARgamma gene expression in human preadipocyte derived from Simpson-Golabi-Behmel syndrome (SGBS) patient at 25 uM measured for 12 days by qRT-PCR analysis. The assay is classed as functional, cell-based. A digest of the protocol: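 SGBS cells grown 4 days in biotin/D-pantothenate medium, then differentiated without FBS (apo-transferrin, insulin, T3, hydrocortisol, IBMX, dexamethasone) with 25 μM compound or 0.1 % DMSO added from day 0. After 4 days, switched to maintenance medium without IBMX/dexamethasone, renewed day 8. qPCR on days 0, 4, 8, 12, normalized to TBP (comparative threshold) and to day 0. Minimum three biological replicates in duplicate, mean ± SEM.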

Assay [8] concerns the target T1, Peroxisome proliferator-activated receptor alpha (Homo sapiens). Briefly: Agonist activity at PPARalpha in human Huh7 cells assessed as SREBF1 mRNA expression at 50 uM measured after 18 hrs by qRT-PCR analysis. The assay is classed as cell-based. A digest of the protocol: as §1
The subject of assay [9] is SGBS. Briefly: Upregulation of ACSL1 gene expression in human preadipocyte derived from Simpson-Golabi-Behmel syndrome (SGBS) patient at 25 uM measured for 12 days by qRT-PCR analysis. The assay is classed as functional, cell-based. The method in brief:
as §2

Assay [10] deals with SGBS. Briefly: Induction of adipocyte differentiation in human preadipocyte derived from Simpson-Golabi-Behmel syndrome (SGBS) patient assessed as lipid accumulation at 25 uM measured for 12 days by Oil red O staining based microscopic analysis. The class given is functional, cell-based. A digest of the protocol: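 Differentiation of SGBS preadipocytes was started in serum-free medium with transferrin, insulin, T3, hydrocortisol, IBMX and dexamethasone, plus 25 μM test agent, 2 μM rosiglitazone or 0.1% DMSO. On day 4 medium was switched to lack IBMX and dexamethasone, and it was renewed on day 8. Cells were fixed with 4% PFA and stained with 0.3% Oil Red O on days 0, 4, 8 and 12, then photographed.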

The subject of assay [11] is SGBS. Kind of assay: Upregulation of CD36 gene expression in human preadipocyte derived from Simpson-Golabi-Behmel syndrome (SGBS) patient at 25 uM measured for 12 days by qRT-PCR analysis. The class given is functional, cell-based. The method in brief:
as §2

The target of assay [12] is T2, Peroxisome proliferator-activated receptor alpha (Mus musculus). Briefly: Agonist activity at PPARalpha in C57BL/6N mouse primary hepatocytes assessed as SCD1 mRNA expression at 50 uM measured after 18 hrs by qRT-PCR analysis. The class given is cell-based. A digest of the protocol:
as §1

Assay [13] concerns SGBS. Briefly: Upregulation of FABP4 gene expression in human preadipocyte derived from Simpson-Golabi-Behmel syndrome (SGBS) patient at 25 uM measured for 12 days by qRT-PCR analysis. The assay is classed as functional, cell-based. A digest of the protocol: as §2
Assay [14] addresses T1, Peroxisome proliferator-activated receptor alpha (Homo sapiens). Briefly: Agonist activity at PPARalpha in human Huh7 cells assessed as activation of CPT1A mRNA expression at 50 uM measured after 18 hrs by qRT-PCR analysis. The assay is classed as cell-based. The method in brief: as §1
The test system of assay [15] is SGBS. Kind of assay: Upregulation of PLIN1 gene expression in human preadipocyte derived from Simpson-Golabi-Behmel syndrome (SGBS) patient at 25 uM measured for 12 days by qRT-PCR analysis. The class given is functional, cell-based. A digest of the protocol: as §2
The target in assay [16] is T1, Peroxisome proliferator-activated receptor alpha (Homo sapiens). Briefly: Agonist activity at PPARalpha in human Huh7 cells assessed as SCD1 mRNA expression at 50 uM measured after 18 hrs by qRT-PCR analysis. The class given is cell-based. The method in brief:
as §1

For assay [17], the target named is T2, Peroxisome proliferator-activated receptor alpha (Mus musculus). Kind of assay: Agonist activity at PPARalpha in C57BL/6N mouse primary hepatocytes assessed as PPARA mRNA expression at 50 uM measured after 18 hrs by qRT-PCR analysis. The assay is classed as cell-based. A digest of the protocol:
as §1

The target in assay [18] is T1, Peroxisome proliferator-activated receptor alpha (Homo sapiens). Briefly: Agonist activity at PPARalpha in human Huh7 cells assessed as PPARA mRNA expression at 1 uM measured after 18 hrs by qRT-PCR analysis. The class given is cell-based. The method in brief: as §1
The target of assay [19] is T2, Peroxisome proliferator-activated receptor alpha (Mus musculus). Kind of assay: Agonist activity at PPARalpha in C57BL/6N mouse primary hepatocytes assessed as activation of Scd1 mRNA expression at 1 uM measured after 18 hrs by qRT-PCR analysis. The class given is cell-based. A digest of the protocol:
as §1

For assay [20] the target is unchanged. Kind of assay: Agonist activity at PPARalpha in C57BL/6N mouse primary hepatocytes assessed as activation of Cpt1a mRNA expression at 1 uM measured after 18 hrs by qRT-PCR analysis. The assay is classed as cell-based. The method in brief: as §1
The target in assay [21] is T1, Peroxisome proliferator-activated receptor alpha (Homo sapiens). Kind of assay: Agonist activity at PPARalpha in human Huh7 cells assessed as activation of CPT1A mRNA expression at 1 uM measured after 18 hrs by qRT-PCR analysis. The class given is cell-based. A digest of the protocol: as §1
Assay [22] shares this target. Kind of assay: Agonist activity at PPARalpha in human Huh7 cells assessed as SREBF1 mRNA expression at 1 uM measured after 18 hrs by qRT-PCR analysis. The assay is classed as cell-based. The method in brief: as §1
In assay [23] the target is T2, Peroxisome proliferator-activated receptor alpha (Mus musculus). Kind of assay: Agonist activity at PPARalpha in C57BL/6N mouse primary hepatocytes assessed as activation of Srebf1 mRNA expression at 1 uM measured after 18 hrs by qRT-PCR analysis. The assay is classed as cell-based. A digest of the protocol: as §1
The target of assay [24] is T1, Peroxisome proliferator-activated receptor alpha (Homo sapiens). Kind of assay: Agonist activity at PPARalpha in human Huh7 cells assessed as SCD1 mRNA expression at 1 uM measured after 18 hrs by qRT-PCR analysis. The class given is cell-based. The method in brief: as §1

Molecules are shown by their SMILES. Active and inactive are the calls of the source.

Consider `Cc1cccc(Nc2cc(Cl)nc(SCC(=O)O)n2)c1C`, for which the outcome in assay [1], in assay [8] and in assay [16] was inactive. Moreover, the result (in the assay on SGBS [2]; in assay [3]; with SGBS [4]; in assay [5]; in the assay on SGBS [6]; in the assay with SGBS [7]) was Active. Further, the result (in the assay with SGBS [9]; in the assay on SGBS [10]; with SGBS [11]; in assay [12]; with SGBS [13]; in assay [14]) was Active. Further, in the assay on SGBS [15], the outcome was Active.

With `CCCCC/C=C/C(=O)CCCCCCCC(=O)O`, the outcome (in [17]; with SGBS [2]; in the assay with SGBS [4]; in the assay on SGBS [6]; with SGBS [7]; in the assay with SGBS [9]) was Active. The result in the assay on SGBS [10], with SGBS [11], in the assay with SGBS [13] and in the assay with SGBS [15] was Active. The result in [1], in assay [5], in assay [8], in assay [12] and in [16] was inactive.

For `CC(C)(Sc1ccc(CCN(CCCCC2CCCCC2)C(=O)NC2CCCCC2)cc1)C(=O)O`, the outcome in [18], in assay [22] and in [24] was inactive. Also, the result in [19], in [20], in assay [21] and in assay [23] was Active.
